Experimental data as given in ChEMBL document CHEMBL1124749, “Analogues of 1,5-bis(4-amidinophenoxy)pentane (pentamidine) in the treatment of experimental Pneumocystis carinii pneumonia” (J Med Chem, 1990).
Several values for one entry are separate records, joined by “and”; a condition that tells them apart may be missing. Identical values can stand only once.

Key:
Pneumocystis carinii [1] = assay: (§1) Ability to reduce the severity of PCP in immunosuppressed rats after (iv) administration of 10 mg/kg/day; format: functional
In short: (§2)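 Male Sprague-Dawley rats (150–200 g, barrier raised) were given corticosteroids to induce PCP. From week 6, groups of eight or more received the compound by single daily iv injection in 0.4 mL saline for 14 days, generally at 10 mg/kg. Rats were killed at the end of week 8. GMS-stained lung sections were scored from 0.5 to 4 (4 = >50% involvement), with saline and pentamidine control groups.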

[2] = Cytotoxicity in […], spleen and kidneys for pathologic changes by light microscopy.+ = animals survived without observable distress; format: tissue-based; details: rat
In short: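 In corticosteroid-immunosuppressed rats given 14 daily iv doses for PCP, liver, spleen and kidneys were examined for pathology by light microscopy, and health was recorded daily. Toxicity was graded at 10 mg/kg or the highest dose tested on a scale from 0 (no local, clinical or histologic toxicity) to 4+ (≥50% of animals died).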

Pneumocystis carinii [3] = assay: Ability to reduce the severity of PCP in immunosuppressed rats after (i.v.) administration of 10 mg/kg/day; format: functional; details: route intravenous; in short: as §2
Pneumocystis carinii [4] = assay: as §1; format: functional; in short: as §2; remark: listed apart in the source
Calf thymus DNA = assay: DNA binding affinity at low ionic strength as change in midpoint; format: nucleic-acid assay; details: Bos taurus
Serine protease 1 [5] = target: T1, Serine protease 1 (Homo sapiens, UniProt P07477); assay: Inhibition of trypsin by amidase assay.
Rattus norvegicus [6] = assay: as §1; format: functional; in short: as §2
Rattus norvegicus [7] = organism: Rattus norvegicus; assay: Ability to reduce the severity of PCP in histologic score (represents scattered cysts,25-50% lung involved with small intense areas of infection); format: functional; in short: as §2
Rattus norvegicus [8] = organism: Rattus norvegicus; assay: Ability to reduce the severity of PCP in histologic score (represents >50% lung involved with many intense areas of focal infection); format: functional; in short: as §2
Rattus norvegicus [9] = assay: Ability to reduce the severity of PCP in immunosuppressed rats after(iv) administration of 10 mg/kg/day; format: functional; details: in the assay text read “1.25 mg/kg/day” for “10 mg/kg/day”; in short: as §2
Rattus norvegicus [10] = assay: Ability to reduce the severity of PCP in immunosuppressed rats after (iv)administration; not tested in animals, Insoluble; format: functional, organism-based
[11] = Cytotoxicity in […], spleen and kidneys for pathologic changes by light microscopy.++ = most animals survived, with severe distress and marked local toxicity and some systemic toxicity and histopathologic abnormalities; format: tissue-based; details: rat
In short: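 Male Sprague-Dawley rats (150–200 g), corticosteroid-immunosuppressed to induce PCP; from week 6, single daily iv injection for 14 days, usually 10 mg/kg in 0.4 mL saline (lower if insoluble or toxic); killed end of week 8. Liver, spleen, kidneys examined by light microscopy; daily health observation; toxicity graded 0 to 4+ at 10 mg/kg or highest dose tested.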

Serine protease 1 [12] = target: T1, Serine protease 1; assay: Inhibition of trypsin by amidase assay

T1 sequence (P07477 whole entry): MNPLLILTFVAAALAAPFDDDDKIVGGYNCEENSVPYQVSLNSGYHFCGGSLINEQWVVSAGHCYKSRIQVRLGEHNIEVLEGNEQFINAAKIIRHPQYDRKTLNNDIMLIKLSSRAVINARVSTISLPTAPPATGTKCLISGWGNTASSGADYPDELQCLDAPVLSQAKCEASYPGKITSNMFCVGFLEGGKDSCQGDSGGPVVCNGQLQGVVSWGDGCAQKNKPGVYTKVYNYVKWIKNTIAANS

Row | ΔTm (Calf thymus DNA) | Ki (Serine protease 1 [5]) | Structure (SMILES) | No. of animals (Pneumocystis carinii [1]) | Toxicity [2] | No. of animals (Pneumocystis carinii [4]) | other results
1 | 6.8 °C | 3.8 µM | Cl.Cl.N=C(N)c1cccc(OCCCCCOc2cccc(C(=N)N)c2)c1 | 4 | animals survived without observable distress | 3 | 
2 | 9.6 °C | 9.1 µM | Cl.N=C(N)c1ccc(OCCCCOc2ccc(C(=N)N)cc2N)c(N)c1 | 2 |  | 5 | No. of animals (Rattus norvegicus [6]): 1; No. of animals (Rattus norvegicus [7]): 0; No. of animals (Rattus norvegicus [8]): 0
3 |  |  | Cl.N=C(N)c1ccc(OCCCCCCOc2ccc(C(=N)N)cc2[N+](=O)[O-])c([N+](=O)[O-])c1 |  |  |  | No. of animals (Rattus norvegicus [9]): 1
4 | 7.6 °C | 1.1 µM | Cl.Cl.N=C(N)c1cccc(OCCCOc2cccc(C(=N)N)c2)c1 | 2 |  | 1 | 
5 | 8.1 °C | 1.8 µM | Cl.Cl.N=C(N)c1cccc(OCCCCOc2cccc(C(=N)N)c2)c1 | 2 |  | 1 | 
6 | 8.3 °C | 5.3 µM | Cl.N=C(N)c1ccc(NCCCCCCNc2ccc(C(=N)N)cc2N)c(N)c1 | 3 | animals survived without observable distress | 1 | 
7 | 7.3 °C | 4 µM | Cl.Cl.N=C(N)c1cccc(OCCCCCCOc2cccc(C(=N)N)c2)c1 | 1 | animals survived without observable distress | 4 | 
8 | 10.5 °C |  | Cl.Cl.N=C(N)c1ccc(OCCCCCOc2ccc(C(=N)N)cc2Cl)c(Cl)c1 | 0 |  | 0 | 
9 | 5.4 °C | 7.3 µM | N=C(N)c1ccc(OCCOc2ccc(C(=N)N)cc2)cc1 |  |  |  | 
10 |  |  | N=C(N)c1ccc(OCCCCCOc2ccc(C(=N)N)cc2Br)c(Br)c1 |  |  |  | No. of animals (Rattus norvegicus [10]): Insoluble
11 | 11.6 °C | 1.1 µM | Cl.N=C(N)c1ccc(NCCCNc2ccc(C(=N)N)cc2)cc1 | 5 and 2 | animals survived without observable distress | 1 | No. of animals (Rattus norvegicus [7]): 0; No. of animals (Rattus norvegicus [8]): 0
12 | 14.7 °C | 3.3 µM | Cl.Cl.N=C(N)c1ccc(OCCCOc2ccc(C(=N)N)cc2)cc1 | 3 | animals survived without observable distress | 4 | 
13 | 13.6 °C | 5.8 µM | Cl.Cl.N=C(N)c1ccc(OCCCOc2ccc(C(=N)N)cc2N)c(N)c1 | 2 |  | 4 | No. of animals (Rattus norvegicus [6]): 1; No. of animals (Rattus norvegicus [7]): 0; No. of animals (Rattus norvegicus [8]): 0
14 | 11 °C | 10.3 µM | Cl.N=C(N)c1ccc(NCCCNc2ccc(C(=N)N)cc2N)c(N)c1 | 1 | animals survived without observable distress | 4 | 
15 | 10.7 °C | 2.3 µM | Cl.N=C(N)c1ccc(OCCCCCOc2ccc(C(=N)N)cc2)cc1 [PENTAMIDINE HYDROCHLORIDE] | 21 |  | 28 | 
16 | 10.2 °C |  | COc1cc(C(=N)N)ccc1OCCCCOc1ccc(C(=N)N)cc1OC.Cl.Cl | 3 |  | 4 | 
17 | 8.9 °C |  | Cl.Cl.N=C(N)c1ccc(OCCCCOc2ccc(C(=N)N)cc2Cl)c(Cl)c1 |  |  | 1 | No. of animals (Rattus norvegicus [6]; in the assay text read “1.25 mg/kg/day” for “10 mg/kg/day”): 0; No. of animals (Pneumocystis carinii [3]): 2 and 3
18 | 10.5 °C | > 2000 µM | Cl.c1cc(C2=NCCN2)ccc1OCCCCCOc1ccc(C2=NCCN2)cc1 |  |  | 3 | No. of animals (Rattus norvegicus [7]): 0; No. of animals (Rattus norvegicus [8]): 0
19 | 8.8 °C |  | Cl.N=C(N)c1ccc(OCCOc2ccc(C(=N)N)cc2N)c(N)c1 |  |  | 4 | No. of animals (Rattus norvegicus [7]): 0; No. of animals (Rattus norvegicus [8]): 0; Ki (Serine protease 1 [12]): 5 µM
20 | 11 °C | 4.8 µM | Cl.N=C(N)c1ccc(NCCCCCNc2ccc(C(=N)N)cc2N)c(N)c1 | 3 | animals survived without observable distress | 2 | 
21 | 9.1 °C | 12.7 µM | Cl.N=C(N)c1ccc(NCCNc2ccc(C(=N)N)cc2N)c(N)c1 | 0 | animals survived without observable distress | 0 | 
22 | 16.3 °C | 1.3 µM | COc1cc(C(=N)N)ccc1OCCCOc1ccc(C(=N)N)cc1OC.Cl.Cl | 7 |  | 1 | No. of animals (Pneumocystis carinii [3]): 0
23 | 10.8 °C | 1.8 µM | Cl.N=C(N)c1ccc(OCCCCCOc2ccc(C(=N)N)cc2N)c(N)c1 |  | animals survived without observable distress | 5 | No. of animals (Rattus norvegicus [7]): 1; No. of animals (Rattus norvegicus [8]): 0
24 | 10.5 °C | 11.1 µM | Cl.N=C(N)c1ccc(NCCCCNc2ccc(C(=N)N)cc2N)c(N)c1 | 0 | animals survived without observable distress | 4 | 

Row | Structure (SMILES) | ΔTm (Calf thymus DNA) | Ki (Serine protease 1 [5]) | No. of animals (Pneumocystis carinii [1]) | Toxicity [2] | No. of animals (Pneumocystis carinii [4]) | other results
25 | Cl.Cl.N=C(N)c1ccc(OCCCCOc2ccc(C(=N)N)cc2)cc1 | 8.3 °C | 1.5 µM | 8 | Non-toxic | 0 | No. of animals (Pneumocystis carinii [3]): 0
26 | Cl.N=C(N)c1ccc(NCCCCCNc2ccc(C(=N)N)cc2)cc1 | 11.3 °C | 1.4 µM |  |  | 2 | 
27 | Cl.N=C(N)c1ccc(NCCCCNc2ccc(C(=N)N)cc2)cc1 | 10.3 °C | 1.6 µM |  |  | 1 | 
28 | Cl.Cl.N=C(N)c1ccc(OCCCCOc2ccc(C(=N)N)cc2[N+](=O)[O-])c([N+](=O)[O-])c1 | 8.5 °C | 5.4 µM | 0 |  | 0 | 
29 | Cl.Cl.N=C(N)c1ccc(OCCCCCOc2ccc(C(=N)N)cc2[N+](=O)[O-])c([N+](=O)[O-])c1 | 9.7 °C | 1 µM | 0 |  | 2 | 
30 | Cl.N=C(N)c1ccc(NCCCCCNc2ccc(C(=N)N)cc2[N+](=O)[O-])c([N+](=O)[O-])c1 | 12.7 °C | 8 µM |  |  | 3 | No. of animals (Pneumocystis carinii [3]): 2 and 1
31 | Cl.N=C(N)c1ccc(NCCCNc2ccc(C(=N)N)cc2[N+](=O)[O-])c([N+](=O)[O-])c1 | 12.8 °C | 4.3 µM |  |  | 0 | No. of animals (Rattus norvegicus [6]): 0; Toxicity [11]: most animals survived, with severe distress and marked local toxicity and some systemic toxicity and histopathologic abnormalities
32 | Cl.N=C(N)c1ccc(OCCCCCCOc2ccc(C(=N)N)cc2N)c(N)c1 | 9.5 °C | 293 µM |  |  | 1 | No. of animals (Rattus norvegicus [7]): 3; No. of animals (Rattus norvegicus [8]): 0
33 | Cl.Cl.N=C(N)c1ccc(OCCCCCCOc2ccc(C(=N)N)cc2)cc1 | 9.1 °C | 2.7 µM | 3 |  | 3 | 
34 | COc1cc(C(=N)N)ccc1OCCCCCOc1ccc(C(=N)N)cc1OC.Cl.Cl | 12 °C | 1.3 µM | 2 |  | 4 | 
